Experimental data reported in ChEMBL document CHEMBL1828544, “Structural modification of honokiol, a biphenyl occurring in Magnolia officinalis: the evaluation of honokiol analogues as inhibitors of angiogenesis and for their cytotoxicity and structure-activity relationship” (J Med Chem, 2011).
Calls of active or inactive are those of the source. No cut-off for these calls is given here.

Tests used:
HUVEC [1] = test: Antiproliferative activity against human HUVEC cells after 24 hrs by MTT assay; assay type: functional, cell-based
How it was run: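 Primary HUVECs grown on gelatin in M-199 with 20% FBS, 10 ng/mL bFGF, 2 ng/mL VEGF, 5% CO2, 37 °C. Cells (5 × 10^3/well) exposed to a range of compound concentrations for 24 h. MTT added for 3 h, formazan dissolved in DMSO, absorbance read at 570 nm. IC50 from percentage growth versus untreated control.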

HUVEC [2] = test: Antimigratory activity against human HUVEC cells at 20 uM after 24 hrs by wound-healing assay; assay type: functional, cell-based
How it was run: (§1)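 HUVEC monolayers grown overnight to confluence on 0.1% gelatin, scratched with pipet tips, washed, then kept in serum-free DMEM with compound (20 or 40 μM) for 24 h at 37 °C, 5% CO2; control serum-free DMEM. Migrated cells counted manually from images at 0 and 24 h, three random fields; three independent experiments, mean ± SE.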

Danio rerio [3] = species: Danio rerio; test: Antiangiogenic activity in fli-1:enhanced GFP expressing transgenic zebrafish embryo assessed as inhibition of neovacularisation at 10 uM after 24 hrs relative to control; assay type: functional
How it was run: (§2)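 fli-1:EGFP transgenic zebrafish embryos sorted at about 6 hpf (6 per well), exposed in embryo water to compound at 5–40 μM for 24 h. Then anesthetized with 0.05% 2-phenoxyethanol, photographed and quantified.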

[4] = Antiproliferative activity against mouse LL/2 cells after 24 hrs by MTT assay; assay type: functional, cell-based; conditions: Lewis lung carcinoma
How it was run: (§3)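 Cells (5 × 10^3/well) kept at 37 °C, 5% CO2 and treated with varied compound concentrations for 24 h. MTT given for a further 3 h, precipitate dissolved in DMSO, absorbance taken at 570 nm. IC50 calculated from percentage growth relative to untreated control.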

HUVEC [5] = test: Antiangiogenic activity against human HUVEC cells assessed as inhibition of tube formation at 20 uM after 12 hrs by matrigel-based assay; assay type: functional
How it was run: (§4)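 HUVECs (1 × 10^4) in DMEM with compound (20 μM) plated on Matrigel that had set at 37 °C for 45 min; controls got DMEM alone. After 12 h at 37 °C, capillary networks were photographed and intact tubes counted in five random regions. Inhibition expressed as percentage of control.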

Danio rerio [6] = species: Danio rerio; test: Antiangiogenic activity in fli-1:enhanced GFP expressing transgenic zebrafish embryo assessed as inhibition of neovacularisation at 5 uM after 24 hrs relative to control; assay type: functional; how it was run: as §2
HUVEC [7] = test: Antimigratory activity against human HUVEC cells assessed as migration rate at 40 uM after 24 hrs by wound-healing assay relative to control; assay type: functional; how it was run: as §1
Danio rerio [8] = species: Danio rerio; test: Antiangiogenic activity in fli-1:enhanced GFP expressing transgenic zebrafish embryo assessed as inhibition of neovacularisation at 20 uM after 24 hrs relative to control; assay type: functional; how it was run: as §2
HepG2 = test: Antiproliferative activity against human HepG2 cells after 24 hrs by MTT assay; assay type: functional, cell-based; conditions: HepG2, 24 h; how it was run: as §3
Danio rerio [9] = species: Danio rerio; test: Antiangiogenic activity in fli-1:enhanced GFP expressing transgenic zebrafish embryo assessed as inhibition of neovacularisation at 40 uM after 24 hrs relative to control; assay type: functional; how it was run: as §2
A549 = test: Antiproliferative activity against human A549 cells after 24 hrs by MTT assay; assay type: functional, cell-based; conditions: A549, 24 h; how it was run: as §3
Danio rerio [10] = species: Danio rerio; test: Antiangiogenic activity in fli-1:enhanced GFP expressing transgenic zebrafish embryo assessed as inhibition of dorsal longitudinal anastomic vessel sprouts after 48 hrs; assay type: functional, organism-based
How it was run: (§5)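 Transgenic fli-1:EGFP zebrafish embryos (GFP across endothelium) sorted at about 6 hpf, 6 per well, with dead or unhealthy ones removed. Compound (10, 20, 40 μM) added to embryo water (0.2 g/L instant ocean salt) from 6 hpf for 48 h. Embryos then anesthetized in 0.05% 2-phenoxyethanol, imaged, and intersomitic and dorsal longitudinal anastomotic vessel sprouts assessed.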

HUVEC [11] = test: Antimigratory activity against human HUVEC cells after 24 hrs by wound-healing assay relative to honokiol; assay type: functional; how it was run: as §1
Danio rerio [12] = species: Danio rerio; test: Antiangiogenic activity in fli-1:enhanced GFP expressing transgenic zebrafish embryo assessed as inhibition of intersomitic vessel sprouts after 48 hrs; assay type: functional, organism-based; how it was run: as §5
HUVEC [13] = test: Antiangiogenic activity against human HUVEC cells assessed as inhibition of tube formation at 20 uM after 12 hrs by matrigel-based assay relative to honokiol; assay type: functional; how it was run: as §4

SMILES	IC50 (HUVEC [1]) [µM]	Activity (HUVEC [2])	inhibition (INH) (Danio rerio [3]) [%]	IC50 [4] [µM]	inhibition at 20 µM (HUVEC [5]) [%]	inhibition (INH) (Danio rerio [6]) [%]	Migration rate relative to control (HUVEC [7]) [%]	inhibition (INH) (Danio rerio [8]) [%]	IC50 (HepG2) [µM]	inhibition (Danio rerio [6])	inhibition (INH) (Danio rerio [9]) [%]	IC50 (A549) [µM]	inhibition (Danio rerio [3])	inhibition (Danio rerio [10])	fold change (FC) (HUVEC [11])	inhibition (Danio rerio [12])	fold change (FC) (HUVEC [13])
C=CCc1ccc(O)c(-c2ccc(O)c(CC=C)c2)c1 [HONOKIOL]	52.6	Active	25	65.4	51.4	<25	38.5	50									
C=CCc1ccc(OCCC)c(-c2ccc(O)c(CC=C)c2)c1	73.3		<25	45.8				<25	49.9	inactive	<25	53.8					
C=CCc1cc(C=O)c(OC)c(-c2ccc(O)c(CC=C)c2)c1	32.5	Active	<25	20.4	82.5	<25	63.2	25	20.9		25	28.6					
C=CCc1ccc(O)c(-c2ccc(OC)c(CC=C)c2)c1 [METHYLHONOKIOL]	55.8	Active	<25	68.8	34.9	<25	54.2	25	55.3		25						
C=CCc1ccc(OC(C)C)c(-c2ccc(O)c(CC=C)c2)c1	65.5		<25	48.4		<25		<25	63.5		<25	53.2					
C=CCc1cc(C=O)c(OCC)c(-c2ccc(OCC)c(CC=C)c2)c1	37.9		<25	31.9				<25	28.5	inactive	<25	39					
C=CCc1ccc(O)c(-c2ccc(O)cc2)c1	64.3		<25	> 100				<25	89	inactive		76.2					
C=CCc1ccc(O)c(-c2ccc(OC(C)C)c(CC=C)c2)c1	70.5		<25	49.1				<25	48.4	inactive		42.7					
C=CCc1ccc(O)c(-c2cccc([N+](=O)[O-])c2)c1	79.1		<25	61.4				<25	62.3	inactive		> 100					
C=CCc1cc(-c2ccc(OC)cc2)cc(CC=C)c1O	> 100		<25	60.3				<25	69.2	inactive	<25	75.6					
C=CCc1cc(-c2cccc([N+](=O)[O-])c2)cc(CC=C)c1O	> 100		<25	56.5				<25	80.5	inactive	<25	80					
C=CCc1cc(-c2ccc(C(F)(F)F)cc2)ccc1O	74		<25	74.8				<25	60.3	inactive	<25	76					
C=CC(C)(C)c1cc(-c2cccc([N+](=O)[O-])c2)ccc1O	77			45.1				<25	56	inactive	<25	64	inactive				
C=CCc1cc(-c2ccc(OC)c(OC)c2)ccc1O	> 100			> 100					> 100			> 100					
C=CCc1cc(CO)c(O)c(-c2cc(CO)c(O)c(CC=C)c2)c1	> 100			> 123					> 123			> 123					
C=CCc1cc(-c2cc(F)cc(F)c2)ccc1O	80		<25	78.2		<25		<25	> 100		<25	> 100					
C=CCc1cc(-c2ccccc2C(F)(F)F)ccc1O	82		<25	60.3				<25	52.4	inactive	<25	59.7					
C=CCc1cc(C=O)c(O)c(-c2cc(C=O)c(O)c(CC=C)c2)c1	15.1	Active	25	21.7	21.3	<25	21.2	50	10.7			30.2		Dose-dependent effect	1.5	Dose-dependent effect	2.5
C=CCc1cc(C=O)c(O)c(-c2ccc(O)c(CC=C)c2)c1	46.2	Active	25	65.3	41.2	<25	34.2	25	32.9			43.6					
C=CCc1cc(-c2ccc(C(F)(F)F)cc2)ccc1OC	> 100			78.8					89			> 100					
C=CCc1cc(C=O)c(OC)c(-c2ccc(OC)c(CC=C)c2)c1	39.1		<25	40.8		<25		<25	53.9		<25	42.6					
